# Experimental data from different studies.
# Protocols differ between the studies behind these lines. pIC50: −log10 of the molar value.
# MAOA: Amine oxidase [flavin-containing] A (MAOA, Homo sapiens, UniProt P21397)
# PRMT3: Protein arginine N-methyltransferase 3 (PRMT3, Homo sapiens, UniProt O60678)
# NTRK1: High affinity nerve growth factor receptor (NTRK1, Homo sapiens, UniProt P04629)
# PDE7A: High affinity 3',5'-cyclic-AMP phosphodiesterase 7A (PDE7A, Homo sapiens, UniProt Q13946)
# TDP1: Tyrosyl-DNA phosphodiesterase 1 (TDP1, Homo sapiens, UniProt Q9NUW8)
SMILES,target,read-out,mode,technique,pH,setting,pIC50
O=c1cc(-c2ccc(O)cc2)oc2c([C@@H]3O[C@H](CO)[C@@H](O)[C@H](O)[C@H]3O)c(O)cc(O)c12,MAOA,enzyme activity,inhibitor,,,,4.41
O=C(/C=C/c1ccc(O)c(O)c1)O[C@@H]1C[C@](O)(C(=O)O)C[C@@H](O)[C@H]1O,"L-lactate dehydrogenase A chain (LDHA, Homo sapiens, UniProt P00338)",enzyme activity,inhibitor,,pH 7.4,,< 3.30
C[C@@H]1C[C@H]2O[C@@H]2/C=C\C=C\C(=O)Cc2cc(O)cc(O)c2C(=O)O1,"Mitogen-activated protein kinase kinase kinase 7 (MAP3K7, Homo sapiens, UniProt O43318)",enzyme activity,inhibitor,ATP luminescence,,,< 5.00
Nc1ncnc2c1ncn2[C@@H]1O[C@H](CSCCCNC(=O)NCc2ccccc2)[C@@H](O)[C@H]1O,PRMT3,enzyme activity,inhibitor,fluorescence,,,4.15
CN1CCN(c2ccc(Nc3ncc4cc(C#N)c(=O)n(C5CCCC5)c4n3)cc2)CC1,"Serine/threonine-protein kinase MARK2 (MARK2, Homo sapiens, UniProt Q7KZI7)",enzyme activity,inhibitor,,,,6.25
C=CC(=O)Nc1cc(Nc2nccc(Nc3cc(Cl)c(F)cc3C(C)(C)O)n2)c(OC)cc1N1CC[C@@H](N(C)C)C1,"Focal adhesion kinase 1 (PTK2, Homo sapiens, UniProt Q05397)",enzyme activity,inhibitor,,,with preincubation,6.59
O=c1oc(Cl)c(Cl)c2ccccc12,"Rhomboid protease AarA (Providencia stuartii, UniProt P46116)",enzyme activity,inhibitor,fluorescence,,,5.00
CN1CCN(CCCN2c3ccccc3Sc3ccc(Cl)cc32)CC1,"Glutathione reductase, mitochondrial (GSR, Homo sapiens, UniProt P00390)",enzyme activity,inhibitor,absorbance,,,< 4.00
CCOCc1nc(O)c(-c2nnc(Cc3ccc(Cl)cn3)o2)c(O)c1-c1c(OC)cccc1OC,"Histamine H2 receptor (HRH2, Homo sapiens, UniProt P25021)",ligand displacement,,radioligand,,,< 4.52
Cc1cnc(-c2ccc(-c3ccc(NC(=O)Nc4c(F)cc(F)cc4F)cc3F)c3c2C(=O)NC3)[nH]1,NTRK1,enzyme activity,inhibitor,,,,7.83
COc1cc(C[C@H]2C(=O)OC[C@@H]2Cc2ccc(OC)c(OC)c2)ccc1O,PDE7A,enzyme activity,inhibitor,,,,< 4.70
C#CCOc1ccc(/C=C/C(=O)N2CCC(Cc3ccccc3)CC2)cc1OC,MAOA,enzyme activity,inhibitor,fluorescence,,,4.34
CCNC(=O)NCCSC[C@H]1O[C@@H](n2cnc3c(N)ncnc32)[C@H](O)[C@@H]1O,PRMT3,enzyme activity,inhibitor,fluorescence,,,< 4.00
C[C@@H](N)COc1ccc(-c2cnc3ccc(N[C@H](C)c4cccc(F)c4)nn23)cc1,NTRK1,enzyme activity,inhibitor,,,,8.36
C(/C=C/c1sc2c3ccccc3ccc2[n+]1CCCc1ccccc1)=C1/Sc2c(ccc3ccccc23)N1CCCc1ccccc1,PRMT3,enzyme activity,inhibitor,radiometric,,,5.68
COc1cc2c(OC)nc3c4cc5c(cc4cc(OCCCN4CCC(O)CC4)c3c2cc1OC)OCO5,TDP1,enzyme activity,inhibitor,,,,4.89 to 5.26
N=C(NCCCSC[C@H]1O[C@@H](n2cnc3c(NCCCc4ccccc4)ncnc32)[C@H](O)[C@@H]1O)NCC1CCCCC1,PRMT3,enzyme activity,inhibitor,fluorescence,,,< 4.00
COc1cc2c(OC)nc3c4cc5c(cc4cc(OCCCN4CCC(N6CCCCC6)CC4)c3c2cc1OC)OCO5,TDP1,enzyme activity,inhibitor,,,,4.96
O=C1NC(=O)/C(=C/c2ccc(OCCNc3nc4c(cnn4C4CCCC4)c(=O)[nH]3)c(F)c2)S1,PDE7A,enzyme activity,inhibitor,,,,7.57
